Series [1] concerns Mus musculus. The series is described as follows: Immunostimulatory activity in BALB/c mouse assessed as influx of macrophages into peritoneal cavity at 100 ug, ip after 24 hrs. It is filed as functional, organism-based. In outline:
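Female BALB/c mice (6–8 weeks) got one ip injection of sample. Peritoneal cavity cells were collected and percentages of macrophages, lymphocytes and mast cells scored. Values are the mean of three independent experiments ± SD.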

For series [2], the system named is Mus musculus. Description: Immunostimulatory activity in BALB/c mouse assessed as induction of peripheral blood granulocyte phagocytosis at 100 ug, ip after 24 hrs. It is filed as functional, organism-based. In outline:
(§1)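 Female BALB/c mice (6–8 weeks) were injected ip with oligosaccharide 24 h before the test. Heparinised (5 IU/mL) orbital plexus blood was incubated with synthetic HEMA microspheres. Two smears from two parallel samples were stained with Accustain. Monocytes and granulocytes holding three or more particles were scored positive. Mean ± SD; P <0.05.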

The test system of series [3] is Mus musculus. Description: Immunostimulatory activity in BALB/c mouse assessed as decrease in lymphocyte count in peripheral blood at 100 ug, ip after 24 hrs. It is filed as functional, organism-based.
In series [4] the test system is Mus musculus. Description: Immunostimulatory activity in BALB/c mouse assessed as induction of peritoneal macrophage phagocytosis at 100 ug, ip after 24 hrs. The format is functional, organism-based. A digest of the protocol: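 Oligosaccharide was given ip to female BALB/c mice (6–8 weeks) 24 h before harvest. Peritoneal macrophages were isolated, diluted to 1×10⁷ in RPMI-1640 with 5% fetal calf serum, and incubated with HEMA microspheres. Smears were stained with Accustain, and phagocytosis was scored with differential counts; cells with three or more particles counted positive.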

Series [5] has as its system Mus musculus. The series is described as follows: Immunostimulatory activity in BALB/c mouse assessed as increase in granulocyte count in peripheral blood at 100 ug, ip after 24 hrs. It is filed as functional, organism-based.
For series [6], the system named is Mus musculus. The series is described as follows: Immunostimulatory activity in BALB/c mouse assessed as induction of peripheral blood monocyte phagocytosis at 100 ug, ip after 24 hrs. It is filed as functional, organism-based. In outline: as §1
The next series deals with Caco-2. The series is described as follows: Cytotoxicity against human Caco-2 cells assessed as effect on cell growth at 0.1 to 25 uM after 24 to 48 hrs by Hoechst 3342 staining-based imaging analysis. Particulars: caco-2, 25 µM. A digest of the protocol: (§2)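 Human tumour lines (liver, colon, prostate, breast, lung) and resting normal diploid skin fibroblasts were grown per supplier guidance. 4×10³ cells/well attached for 24 h, then were exposed to increasing compound concentrations for 1 and 2 days. Cells were fixed in 4% paraformaldehyde, nuclei stained with Hoechst 3342, and counted by automated imaging from four pictures per well.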

Series [7] in a line: Cytotoxicity against human NCI/ADR cells assessed as effect on cell growth at 0.1 to 25 uM after 24 to 48 hrs by Hoechst 3342 staining-based imaging analysis. A digest of the protocol: as §2
The next series relates to HCT-116. The series is described as follows: Cytotoxicity against human HCT116 cells assessed as effect on cell growth at 0.1 to 25 uM after 24 to 48 hrs by Hoechst 3342 staining-based imaging analysis. Particulars: hct-116, 25 µM. A digest of the protocol: as §2
The next series deals with PC-3. Description: Cytotoxicity against human PC3 cells assessed as effect on cell growth at 0.1 to 25 uM after 24 to 48 hrs by Hoechst 3342 staining-based imaging analysis. The note with it: pc-3, 25 µM. In outline:
as §2

Series [8] can be described thus: Cytotoxicity against human HuH7 cells assessed as effect on cell growth at 0.1 to 25 uM after 24 to 48 hrs by Hoechst 3342 staining-based imaging analysis. Particulars: huh-7, 25 µM. A digest of the protocol:
as §2

Series [9] is filed under the species Mus musculus. The series is described as follows: Immunostimulatory activity in BALB/c mouse splenocytes assessed as induction of IL2 production at 100 ug after 72 hrs. The format is functional, organism-based. Particulars: Splenocyte. A digest of the protocol:
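Spleen cells came from female BALB/c mice (6–8 weeks) injected ip with oligosaccharide; controls were PBS-injected mice. Cells were plated at 2×10⁶/mL in RPMI-1640 with 5% FCS, with Concanavalin A added to positive-control wells. After 72 h at 37 °C and 5% CO₂, supernatant IL-2 was measured with a Quantikine mouse IL-2 kit. Mean of three independent experiments ± SD.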

Series [10] in a line: Cytotoxicity against human skin fibroblast assessed as effect on cell growth at 0.1 to 25 uM after 24 to 48 hrs by Hoechst 3342 staining-based imaging analysis. A digest of the protocol:
as §2

The structures appear in SMILES notation. Calls of active or inactive are those of the source. The rule behind the calls is not given here.

Regarding `OC[C@H]1O[C@@H](O[C@@H]2[C@@H](O)[C@H](O[C@@H]3[C@@H](O)[C@H](O[C@@H]4[C@@H](O)[C@H](O[C@@H]5[C@@H](O)[C@H](O)O[C@H](CO)[C@H]5O)O[C@H](CO)[C@H]4O)O[C@H](CO)[C@H]3O)O[C@H](CO)[C@H]2O)[C@H](O)[C@@H](O)[C@@H]1O`, the result in the series on Mus musculus [1], in the series on Mus musculus [2], in the series on Mus musculus [3], in the series with Mus musculus [4], in the series with Mus musculus [5] and in the series with Mus musculus [6] was Active.
For the compound `OC[C@H]1O[C@@H](O[C@@H]2[C@@H](O)[C@H](O[C@@H]3[C@@H](O)[C@H](O[C@@H]4[C@@H](O)[C@H](O[C@H]5[C@H](O)[C@@H](CO)OC(O)[C@H]5O)O[C@H](CO)[C@H]4O)O[C@H](CO)[C@H]3O)O[C@H](CO)[C@H]2O)[C@H](O)[C@@H](O)[C@@H]1O` (some centres not stated), the outcome in the series with Mus musculus [1], in the series on Mus musculus [2], with Mus musculus [3], in the series on Mus musculus [4], in the series filed under Mus musculus [9] and in the series on Mus musculus [5] was Active. Further, the result with Mus musculus [6] was Active. Further, the Activity entry (in the series with Caco-2; in series [7]; in the series on HCT-116; in the series on PC-3; in [8]; in series [10]) was “Non-toxic” throughout.
With `OC[C@H]1O[C@@H](O[C@@H]2[C@@H](O)[C@H](O[C@@H]3[C@@H](O)[C@H](O[C@@H]4[C@@H](O)[C@H](O[C@@H]5[C@@H](O)[C@H](O[C@@H]6[C@@H](O)[C@H](O[C@@H]7[C@@H](O)[C@H](O)O[C@H](CO)[C@H]7O)O[C@H](CO)[C@H]6O)O[C@H](CO)[C@H]5O)O[C@H](CO)[C@H]4O)O[C@H](CO)[C@H]3O)O[C@H](CO)[C@H]2O)[C@H](O)[C@@H](O)[C@@H]1O`, the outcome with Mus musculus [1], in the series with Mus musculus [2], in the series on Mus musculus [3], in the series on Mus musculus [4], in the series on Mus musculus [5] and in the series with Mus musculus [6] was Active.
As to `OC[C@H]1O[C@@H](O[C@@H]2[C@@H](O)[C@H](O[C@@H]3[C@@H](O)[C@H](O[C@@H]4[C@@H](O)[C@H](O[C@@H]5[C@@H](O)[C@H](O[C@H]6[C@H](O)[C@@H](CO)OC(O)[C@H]6O)O[C@H](CO)[C@H]5O)O[C@H](CO)[C@H]4O)O[C@H](CO)[C@H]3O)O[C@H](CO)[C@H]2O)[C@H](O)[C@@H](O)[C@@H]1O` (some centres not stated), the result in the series with Mus musculus [1], in the series on Mus musculus [2], with Mus musculus [3], in the series on Mus musculus [4], with Mus musculus [5] and in the series on Mus musculus [6] was Active. Moreover, the Activity entry (in the series on Caco-2; in series [7]; in the series on HCT-116; in the series with PC-3; in series [8]; in series [10]) was “Non-toxic” each time.

Values taken from ChEMBL document CHEMBL1157669, “New oligo-beta-(1,3)-glucan derivatives as immunostimulating agents” (Bioorg Med Chem, 2010).
